Our source for the Activity, inhibition and inhibition in vivo values is ChEMBL document CHEMBL4382232, “Grayanane Diterpenoid Glucosides from the Leaves of Rhododendron micranthum and Their Bioactivities Evaluation” (2018).

One assay concerns HL-60. Nature of the assay: Cytotoxicity against human HL60 cells at 40 uM after 48 hrs by MTT assay. Type of assay: functional, cell-based. In general terms: Tetrazolium assays rely on reduction of a dye to a coloured formazan, in cell work by metabolically active cells.
Another assay has as its system SMMC-7721. Nature of the assay: Cytotoxicity against human SMMC7721 cells at 40 uM after 48 hrs by MTT assay. Type of assay: functional, cell-based.
For a further assay, the system named is SW480. The assay is described as follows: Cytotoxicity against human SW480 cells at 40 uM after 48 hrs by MTT assay. Type of assay: functional, cell-based.
A further assay has as its system A549. Nature of the assay: Cytotoxicity against human A549 cells at 40 uM after 48 hrs by MTT assay. Type of assay: functional, cell-based.
The next assay concerns MCF7. Nature of the assay: Cytotoxicity against human MCF7 cells at 40 uM after 48 hrs by MTT assay. Format: functional, cell-based.
The test system of assay [1] is Mus musculus. Nature of the assay: Antinociceptive activity in Kunming mouse model of acetic-acid-induced writhing assessed as inhibition of writhing numbers at 5 mg/kg measured for 30 mins relative to control. Format: functional. Particulars: for inhibition in vivo at 5 mg/kg: 0.5 h. The procedure, abridged:
(§1)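 Acetic-acid-induced writhing model in Kunming mice (10 per group); doses 0.2, 1.0 and 5.0 mg/kg; vehicle-treated and morphine positive-control groups; inhibition of writhing relative to vehicle; mean ± SEM; one-way ANOVA with Bonferroni test. Animal work approved by institutional ethics committee.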
In general terms: In writhing tests, fewer writhes than in controls are read as antinociception.

In assay [2] the target is T1, Tyrosine-protein phosphatase non-receptor type 1 (Homo sapiens) (UniProt P18031).
T1 sequence (whole entry): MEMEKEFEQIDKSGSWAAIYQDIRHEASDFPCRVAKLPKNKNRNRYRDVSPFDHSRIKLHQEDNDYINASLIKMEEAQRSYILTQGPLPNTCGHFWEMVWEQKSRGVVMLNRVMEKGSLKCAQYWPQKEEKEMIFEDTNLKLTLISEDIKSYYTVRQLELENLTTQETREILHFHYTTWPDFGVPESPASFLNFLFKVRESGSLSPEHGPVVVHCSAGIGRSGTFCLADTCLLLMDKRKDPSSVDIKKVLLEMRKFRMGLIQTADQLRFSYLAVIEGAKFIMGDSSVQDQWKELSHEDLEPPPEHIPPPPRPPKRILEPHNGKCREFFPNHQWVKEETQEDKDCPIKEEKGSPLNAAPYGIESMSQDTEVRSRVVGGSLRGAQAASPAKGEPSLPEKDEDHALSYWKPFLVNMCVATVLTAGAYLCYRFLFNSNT
The assay is described as follows: Inhibition of recombinant human PTP1B at 40 uM using pNPP as substrate preincubated for 10 mins followed by substrate addition and measured after 30 mins at 5 mins time interval for 30 mins.

The next assay deals with RAW264.7. Nature of the assay: Anti-inflammatory activity in mouse RAW264.7 cells assessed as inhibition of LPS-induced NO production at 40 uM. Type of assay: functional, cell-based.
Assay [3] relates to Mus musculus. The assay is described as follows: Antinociceptive activity in Kunming mouse model of acetic-acid-induced writhing assessed as inhibition of writhing numbers at 1 mg/kg measured for 30 mins relative to control. The settings on record: 0.5 h. Type of assay: functional. The procedure, abridged:
as §1

For assay [4], the system named is Mus musculus. The assay is described as follows: Antinociceptive activity in Kunming mouse model of acetic-acid-induced writhing assessed as inhibition of writhing numbers at 0.2 mg/kg measured for 30 mins relative to control. Type of assay: functional. The settings on record: 0.5 h. The procedure, abridged: as §1

Calls of active or inactive are those of the source. No cut-off for these calls is given here. Bounds are passed on as bounds.

As for `C=C1[C@@H]2CC[C@@H]3C[C@@]2(C[C@@H](O)[C@@]2(O)[C@H]1C[C@@H](O[C@@H]1O[C@H](CO)[C@@H](O)[C@H](O)[C@H]1O)C2(C)C)C[C@@]3(C)O`, the outcome in the assay with HL-60, in the assay with SMMC-7721, in the assay with SW480, in the assay on A549 and in the assay with MCF7 was inactive. In addition, the inhibition result in the assay on Mus musculus [1] is “Active”. In addition, the inhibition entry (in assay [2]; in the assay on RAW264.7) was “inactive” throughout.

Regarding `C=C1[C@@H]2CC[C@@H]3[C@@H](OC(C)=O)[C@@]2(C[C@@H](O)[C@@]2(O)[C@H]1C[C@H](O[C@@H]1O[C@H](CO)[C@@H](O)[C@H](O)[C@H]1O)C2(C)C)C[C@@]3(C)O`, the outcome in the assay on HL-60, in the assay with SMMC-7721, with SW480, with A549 and in the assay with MCF7 was inactive. Also, in the assay with Mus musculus [1], the inhibition entry is “Active”. The inhibition result (in assay [2]; in the assay with RAW264.7) was “inactive” throughout.

As usually defined, the inhibition in vivo is the share of the control response that was lost under treatment. As for `C=C1[C@@H]2CC[C@H]3C(C)=C[C@]2(C[C@@H](O)[C@@]2(O)[C@H]1C[C@H](O[C@@H]1O[C@H](CO)[C@@H](O)[C@H](O)[C@H]1O)C2(C)C)[C@@H]3O`, the result in the assay on HL-60, with SMMC-7721, in the assay on SW480, in the assay with A549 and with MCF7 was inactive. The inhibition in vivo at 5 mg/kg in the assay with Mus musculus [1] came out at 50%. The inhibition result (in assay [2]; with RAW264.7) was “inactive” in each case.

Take `C=C1[C@@H]2CC[C@@H]3[C@@H](OC(C)=O)[C@@]2(C[C@@H](O)[C@@]2(O)[C@H]1C[C@H](O)C2(C)C)C[C@@]3(C)O[C@@H]1O[C@H](CO)[C@@H](O)[C@H](O)[C@H]1O`: the outcome with HL-60, in the assay with SMMC-7721, in the assay on SW480, in the assay with A549 and with MCF7 was inactive. Moreover, the inhibition in vivo at 5 mg/kg in the assay on Mus musculus [1] is more than 50%. Further, the inhibition entry (in assay [2]; in the assay with RAW264.7) was “inactive” each time.

Turning to `C=C1[C@H]2C[C@H](O[C@@H]3O[C@H](CO)[C@@H](O)[C@H](O)[C@H]3O)C(C)(C)[C@]2(O)CC[C@@]23C[C@@H](CC[C@@H]12)[C@](C)(O)C3`, the outcome in the assay on HL-60, with SMMC-7721, in the assay with SW480, with A549 and with MCF7 was inactive. Also, the inhibition in vivo at 5 mg/kg with Mus musculus [1] stood at 82.3%. Further, the inhibition in vivo at 1 mg/kg in the assay on Mus musculus [3] was 58.7%. Besides, the inhibition entry (in assay [2]; in the assay on RAW264.7) was “inactive” each time. For the same compound, the inhibition in vivo at 0.2 mg/kg in the assay with Mus musculus [4] worked out at 46.1%.

Take `CC1=C2CC[C@@H]3[C@@H](O)[C@@]2(C[C@@H](O)[C@@]2(O)[C@H]1C[C@H](O[C@@H]1O[C@H](CO)[C@@H](O)[C@H](O)[C@H]1O)C2(C)C)C[C@@]3(C)O`: the outcome in the assay on HL-60, in the assay on SMMC-7721, in the assay on SW480, in the assay with A549 and in the assay with MCF7 was inactive. For the same compound, in the assay on Mus musculus [1], the inhibition in vivo at 5 mg/kg was more than 50%. Besides, the inhibition entry (in [2]; in the assay on RAW264.7) was “inactive” in each case.
